PubChem BioAssay AID488828 (Molecular Libraries Program, Specialized Chemistry Center, …, 2010)
Calls of active or inactive are those of the source.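 Rule for the calls: active = IC50 at or below 10 µM; inactive = the rest.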

These compounds were tested against Transitional endoplasmic reticulum ATPase (Homo sapiens) (UniProt P55072) (assay: p97 ATPase inhibitors, SAR follow-up, biochemical, hit optimization round 2 (AID 488828)). Settings: purified p97 ATPase, Kinase-Glo ATP luminescence.
Transitional endoplasmic reticulum ATPase (Homo sapiens), sequence (P55072 whole entry, looked up): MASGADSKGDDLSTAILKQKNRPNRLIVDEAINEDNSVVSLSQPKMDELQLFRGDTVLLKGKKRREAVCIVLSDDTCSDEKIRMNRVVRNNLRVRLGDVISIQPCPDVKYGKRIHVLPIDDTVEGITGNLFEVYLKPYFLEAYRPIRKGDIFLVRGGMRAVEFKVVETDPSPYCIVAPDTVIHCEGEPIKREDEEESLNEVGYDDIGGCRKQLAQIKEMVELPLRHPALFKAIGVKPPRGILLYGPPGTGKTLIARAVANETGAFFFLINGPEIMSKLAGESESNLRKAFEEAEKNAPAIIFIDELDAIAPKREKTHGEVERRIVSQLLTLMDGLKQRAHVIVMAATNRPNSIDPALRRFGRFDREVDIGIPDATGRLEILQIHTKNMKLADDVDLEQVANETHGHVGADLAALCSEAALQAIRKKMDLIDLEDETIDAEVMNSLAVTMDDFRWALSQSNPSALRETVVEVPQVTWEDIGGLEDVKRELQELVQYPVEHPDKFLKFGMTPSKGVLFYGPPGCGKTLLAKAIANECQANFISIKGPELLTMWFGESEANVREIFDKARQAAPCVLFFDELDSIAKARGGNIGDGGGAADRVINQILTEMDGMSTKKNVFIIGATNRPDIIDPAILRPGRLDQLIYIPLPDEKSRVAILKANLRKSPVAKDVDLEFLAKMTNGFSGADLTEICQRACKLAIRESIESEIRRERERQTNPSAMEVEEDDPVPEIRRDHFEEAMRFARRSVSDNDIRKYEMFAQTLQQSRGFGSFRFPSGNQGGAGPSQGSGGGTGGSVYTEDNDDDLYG
Method in brief: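 Assay system: human p97 ATPase; Reagent: ATP, 500 µM stock; Medium: Tris buffer pH 7.4 with MgCl2 and EDTA; Incubation: 10 min room-temperature enzyme–compound preincubation, 30 min 37 °C ATP reaction; Signal: Kinase-Glo Plus luminescence of residual ATP.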
For `Clc1cccc(CNc2nc(Cl)nc3ccccc23)c1`, the IC50 was > 30 µM (inactive). For `Clc1nc(NCc2ccc(Br)cc2)c2ccccc2n1`, the IC50 was > 30 µM (inactive). `Brc1cccc2c(NCc3ccccc3)nc(NCc3ccccc3)nc12` gave an IC50 of 3.3 µM. For `CC(C)n1c2ccccc2c2nnc(SCC(=O)OCN3C(=O)c4ccccc4C3=O)nc21`, the IC50 was > 30 µM (inactive). In the case of `Cc1ccccc1CNc1nc(Cl)nc2ccccc12`, the IC50 is reported as > 30 µM (inactive). `Clc1ccc2c(NCc3ccccc3)nc(NCc3ccccc3)nc2c1` was tested, and the IC50 was 5.5 µM. With `Fc1ccc(CNc2nc(Nc3cccc(Cl)c3)nc3ccccc23)cc1` the IC50 was 1.5 µM. `Fc1ccc2nc(NCc3ccccc3)nc(NCc3ccccc3)c2c1` showed an IC50 of 4.7 µM. `Cc1ccc(CNc2nc(Nc3cccc(Cl)c3)nc3ccccc23)cc1` gave an IC50 of 1.4 µM. For `COc1ccc(C)cc1NC(=O)c1[nH]c(C)c(C(C)=O)c1C`, the IC50 was > 30 µM (inactive). For `COc1ccc(Nc2nc(Nc3ccc(OC)cc3)c3ccccc3n2)cc1`, the IC50 was “inactive”. `CN1CCN(S(=O)(=O)c2ccc(NC(=O)c3cccc(S(=O)(=O)N4CCCC4)c3)cc2)CC1` was tested, and the IC50 was > 30 µM (inactive). For `Clc1cccc2nc(NCc3ccccc3)nc(NCc3ccccc3)c12`, the IC50 was 2.2 µM. In the case of `c1ccc(CNc2nc(N3CCc4ccccc43)nc3ccccc23)cc1`, the IC50 is reported as 2 µM. In the case of `Cc1ccccc1CNc1nc(Nc2cccc(Cl)c2)nc2ccccc12`, the IC50 is reported as 4.2 µM. In the case of `O=[N+]([O-])c1cccc(Nc2nc(NCc3ccccc3)c3ccccc3n2)c1`, the IC50 is reported as 5.2 µM. Compound `COc1c(F)cccc1Nc1nc(NCc2ccccc2)c2ccccc2n1` has an IC50 of 1.7 µM. In the case of `Clc1cccc(Nc2nc(NCc3ccccc3Br)c3ccccc3n2)c1`, the IC50 is reported as 4 µM. `FC(F)(F)c1ccc2c(NCc3ccccc3)nc(NCc3ccccc3)nc2c1` gave an IC50 of 9.1 µM. In the case of `Fc1cccc2c(NCc3ccccc3)nc(NCc3ccccc3)nc12`, the IC50 is reported as 3.1 µM. `COc1ccccc1CNc1nc(Nc2cccc(Cl)c2)nc2ccccc12` was tested, and the IC50 was 1.6 µM. In the case of `Fc1cccc(CNc2nc(Nc3cccc(Cl)c3)nc3ccccc23)c1`, the IC50 is reported as 1.2 µM. In the case of `COc1ccc(F)cc1Nc1nc(NCc2ccccc2)c2ccccc2n1`, the IC50 is reported as 6.7 µM. Work on `c1ccc(CNc2nc(N3CCCc4ccccc43)nc3ccccc23)cc1` yielded an IC50 of 4.4 µM. Compound `Cc1c(Cl)cccc1Nc1nc(NCc2ccccc2)c2ccccc2n1` has an IC50 of 0.7 µM. `Cc1c(F)cccc1Nc1nc(NCc2ccccc2)c2ccccc2n1` showed an IC50 of 0.9 µM. With `c1ccc(CNc2nc(N3CCOc4ccccc43)nc3ccccc23)cc1` the IC50 was 0.6 µM. In the case of `Cc1ccc(Nc2nc(NCc3ccccc3)c3ccccc3n2)cc1F`, the IC50 is reported as 0.9 µM. Compound `Clc1ccc(CNc2nc(Nc3cccc(Cl)c3)nc3ccccc23)cc1` has an IC50 of 2.8 µM. In the case of `O=C(C1CCCN(S(=O)(=O)c2cnc[nH]2)C1)N(CCc1ccccc1)Cc1ccccc1` (stereo unspecified), the IC50 is reported as > 30 µM (inactive). `COc1cccc(CNc2nc(Nc3cccc(Cl)c3)nc3ccccc23)c1` was tested, and the IC50 was 1 µM. `Cc1cc(F)cc(Nc2nc(NCc3ccccc3)c3ccccc3n2)c1` was tested, and the IC50 was 0.7 µM. Work on `Clc1cccc(Nc2nc(NCc3ccc(Br)cc3)c3ccccc3n2)c1` yielded an IC50 of 7.4 µM. `COc1ccc(Cl)cc1Nc1nc(NCc2ccccc2)c2ccccc2n1` showed an IC50 of 1.1 µM. With `Clc1ccc(CNc2nc(Cl)nc3ccccc23)cc1` the IC50 was > 30 µM (inactive). `Clc1nc(NCc2ccccc2Cl)c2ccccc2n1` was tested, and the IC50 was > 30 µM (inactive). For `CC(C)(C)NC(=O)Nc1ccc2nccnc2c1`, the IC50 was > 30 µM (inactive). In the case of `Fc1ccc2c(NCc3ccccc3)nc(NCc3ccccc3)nc2c1`, the IC50 is reported as 2.6 µM. For `Fc1cccc(CNc2nc(Cl)nc3ccccc23)c1`, the IC50 was > 30 µM (inactive). For `CC(C)Sc1oc(-c2ccco2)nc1S(=O)(=O)c1ccc(F)cc1`, the IC50 was 3 µM. `Fc1ccccc1-c1nc(NCc2ccccc2)c2ccccc2n1` showed an IC50 of 1.1 µM. With `Clc1nc(NCc2cccc(Br)c2)c2ccccc2n1` the IC50 was > 30 µM (inactive). For `c1ccc(CNc2nc(N3CCNc4ccccc43)nc3ccccc23)cc1`, the IC50 was 0.4 µM. With `Fc1ccccc1CNc1nc(Nc2cccc(Cl)c2)nc2ccccc12` the IC50 was 1.8 µM. With `CC1(C)N(O)CC(c2cccs2)=[N+]1[O-]` the IC50 was > 30 µM (inactive). `Ic1cccc(Nc2nc(NCc3ccccc3)c3ccccc3n2)c1` was tested, and the IC50 was 5.2 µM. `c1ccc(Nc2nc(Nc3ccccc3)c3ccccc3n2)cc1` showed an IC50 of 2.6 µM. `Fc1cccc2nc(NCc3ccccc3)nc(NCc3ccccc3)c12` was tested, and the IC50 was 1.2 µM. `CC(=O)Nc1ccc(NC(=O)c2ccccc2F)cc1` was tested, and the IC50 was > 30 µM (inactive). In the case of `Cc1ccc(C2=[N+]([O-])C3(CCCCC/C3=N\O)N(O)C2(C)C)o1` (stereo unspecified), the IC50 is reported as > 30 µM (inactive). In the case of `Cc1ccc(Cl)cc1Nc1nc(NCc2ccccc2)c2ccccc2n1`, the IC50 is reported as 0.8 µM. Compound `Cc1ccc(F)cc1Nc1nc(NCc2ccccc2)c2ccccc2n1` has an IC50 of 0.8 µM. For `COc1cccc2c(NCc3ccccc3)nc(NCc3ccccc3)nc12`, the IC50 was 0.6 µM. Work on `COc1ccc2c(NCc3ccccc3)nc(NCc3ccccc3)nc2c1` yielded an IC50 of 5.7 µM. For `N#Cc1ccc2c(NCc3ccccc3)nc(NCc3ccccc3)nc2c1`, the IC50 was “inactive”. In the case of `Cc1cccc(CNc2nc(Cl)nc3ccccc23)c1`, the IC50 is reported as > 30 µM (inactive). For `O=C1C(C=NCC2CCCO2)=C(O)c2ccccc21` (stereo unspecified), the IC50 was > 30 µM (inactive). `CCOC(=O)NC(NC(=O)OCC)C(=O)c1ccc(F)cc1` was tested, and the IC50 was > 30 µM (inactive). Work on `COc1cc2nc(NCc3ccccc3)nc(NCc3ccccc3)c2cc1OC` yielded an IC50 of 4.4 µM. For `Clc1nc(NCc2ccccc2Br)c2ccccc2n1`, the IC50 was > 30 µM (inactive). Work on `Clc1ccc2nc(NCc3ccccc3)nc(NCc3ccccc3)c2c1` yielded an IC50 of 1.6 µM. In the case of `COc1ccc(CNc2nc(Cl)nc3ccccc23)cc1`, the IC50 is reported as > 30 µM (inactive). With `Fc1ccc(CNc2nc(Cl)nc3ccccc23)cc1` the IC50 was > 30 µM (inactive). With `Brc1ccc2c(NCc3ccccc3)nc(NCc3ccccc3)nc2c1` the IC50 was “inactive”. In the case of `O=S(=O)(NC1CCCCC1)c1ccc(Br)cc1`, the IC50 is reported as > 30 µM (inactive). In the case of `Clc1cccc(Nc2nc(NCc3ccccc3Cl)c3ccccc3n2)c1`, the IC50 is reported as 4.7 µM. `Clc1cccc(Nc2nc(NCc3cccc(Br)c3)c3ccccc3n2)c1` gave an IC50 of 3.7 µM. For `COc1cccc(CNc2nc(Cl)nc3ccccc23)c1`, the IC50 was > 30 µM (inactive). `Cc1ccc(CNc2nc(Cl)nc3ccccc23)cc1` was tested, and the IC50 was > 30 µM (inactive). Compound `CCN(CC)c1ccc2cc(-c3nc4ccccc4[nH]3)c(=O)oc2c1` has an IC50 of 1.4 µM. Compound `COc1ccc2nc(NCc3ccccc3)nc(NCc3ccccc3)c2c1` has an IC50 of 7.5 µM. `Cc1ccc2c(NCc3ccccc3)nc(NCc3ccccc3)nc2c1` was tested, and the IC50 was 2.2 µM. `COc1ccc(Nc2nc(NCc3ccccc3)c3ccccc3n2)cc1F` gave an IC50 of 0.9 µM. `COc1ccccc1CNc1nc(Cl)nc2ccccc12` was tested, and the IC50 was > 30 µM (inactive). Compound `COc1ccc(CNc2nc(Nc3cccc(Cl)c3)nc3ccccc23)cc1` has an IC50 of 2.3 µM. For `COc1c(Cl)cccc1Nc1nc(NCc2ccccc2)c2ccccc2n1`, the IC50 was 0.9 µM. `Cc1cccc(CNc2nc(Nc3cccc(Cl)c3)nc3ccccc23)c1` was tested, and the IC50 was 2.3 µM. Compound `Clc1cccc(CNc2nc(Nc3cccc(Cl)c3)nc3ccccc23)c1` has an IC50 of 5 µM. For `Fc1ccccc1CNc1nc(Cl)nc2ccccc12`, the IC50 was > 30 µM (inactive). For `O=C(NCc1ccco1)c1cc(S(=O)(=O)N2CCOCC2)ccc1Cl`, the IC50 was > 30 µM (inactive).

Same assay, conditions: purified p97 ATPase, Kinase-Glo ATP luminescence; at 30 µM (top of the series)
With `Clc1ccc(Nc2nc(Nc3cccc(Cl)c3)nc3ccccc23)cc1` the inhibition was “inactive”.
